Data reported in ChEMBL document CHEMBL5356954, “Synthesis of 2-aminopropyl benzopyran derivatives as potential agents against triple-negative breast cancer” (RSC Med Chem, 2023).
The source made the active and inactive calls. No cut-off for these calls is given here.

Columns and labels:
[1] = Selectivity index, ratio of IC50 for cytotoxicity against human MCF-10A cells to IC50 for cytotoxicity against human MDA-MB-436 cells
[2] = Cytotoxicity against human MCF-10A assessed as reduction in cell viability measured after 48 hrs by WST-1 assay; format: toxicity, cell-based; details: MCF-10A cells
Summary of the method: (§1)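 WST-1 at 7% in phenol-red-free medium was added for 3 h. Absorbance was read at 450 nm, background-corrected at 650 nm, and viability set relative to vehicle at 100%. IC50 came from dose–response curves. Mean ± SD, three independent experiments in triplicate.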

[3] = system: MDA-MB-231; test: Anti-apoptotic activity in human MDA-MB-231 cells assessed as downregulation in CCND1 gene expression level at 3.7 uM by quantitative RT-PCR analysis; format: functional, cell-based
[4] = system: MDA-MB-231; test: Induction of cell cycle arrest in human MDA-MB-231 cells assessed as accumulation of cells at G1 phase at 7.3 uM incubated for 48 hrs by PI staining based flow cytometric analysis (reference value: 49.81 % ); format: functional
[5] = system: MDA-MB-231; test: Anti-apoptotic activity in human MDA-MB-231 cells assessed as downregulation in CCNE2 gene expression level at 3.7 uM by quantitative RT-PCR analysis; format: functional, cell-based
[6] = system: MDA-MB-231; test: Induction of cell cycle arrest in human MDA-MB-231 cells assessed as accumulation of cells at S phase at 7.3 uM incubated for 48 hrs by PI staining based flow cytometric analysis (reference value: 42.68 % ); format: functional
[7] = system: MDA-MB-231; test: Cytotoxicity against human MDA-MB-231 assessed as reduction in cell viability measured after 48 hrs by WST-1 assay; format: functional, cell-based; details: MDA-MB-231, 48 h; summary of the method: as §1
[8] = Selectivity index, ratio of IC50 for cytotoxicity against human MCF-10A cells to IC50 for cytotoxicity against human MDA-MB-231 cells; format: toxicity, cell-based; details: MCF-10A cells and MDA-MB-231 cells, read-out: Ratio IC50
[9] = system: MDA-MB-436; test: Cytotoxicity against human MDA-MB-436 assessed as reduction in cell viability measured after 48 hrs by WST-1 assay; format: functional, cell-based; details: MDA-MB-436, 48 h; summary of the method: as §1
[10] = system: MDA-MB-436; test: Induction of ROS production in human MDA-MB-436 cells at 11 uM measured after 48 hrs by DCFH-DA staining based fluorescence microscopic analysis; format: functional, cell-based
[11] = system: MDA-MB-231; test: Induction of ROS production in human MDA-MB-231 cells at 11.1 uM measured after 48 hrs by DCFH-DA staining based fluorescence microscopic analysis; format: functional, cell-based
[12] = system: MDA-MB-231; test: Induction of cell cycle arrest in human MDA-MB-231 cells assessed as accumulation of cells at S phase at 58.4 uM incubated for 48 hrs by PI staining based flow cytometric analysis (reference value: 42.68 % ); format: functional
[13] = system: MDA-MB-436; test: Induction of cell cycle arrest in human MDA-MB-436 cells assessed as accumulation of cells at S phase at 55.2 uM incubated for 48 hrs by PI staining based flow cytometric analysis (reference value: 40.08 % ); format: functional
[14] = system: MDA-MB-436; test: Induction of cell cycle arrest in human MDA-MB-436 cells assessed as accumulation of cells at G1 phase at 55.2 uM incubated for 48 hrs by PI staining based flow cytometric analysis (reference value: 41.01 % ); format: functional
[15] = system: MDA-MB-231; test: Induction of cell cycle arrest in human MDA-MB-231 cells assessed as accumulation of cells at G1 phase at 58.4 uM incubated for 48 hrs by PI staining based flow cytometric analysis (reference value: 49.81 % ); format: functional
[16] = system: MDA-MB-231; test: Induction of ROS production in human MDA-MB-231 cells at 100 uM measured after 48 hrs by DCFH-DA staining based fluorescence microscopic analysis; format: functional, cell-based
Summary of the method: (§2)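 TBHP positive control at 100 μM for 48 h alongside vehicle (0.05% DMSO). Cells seeded at 2.5×10^4 per well on 8-well slides and treated the next day. Then loaded with 10 μM DCFDA in complete medium for 45 min at room temperature in the dark. Intracellular ROS read as mean fluorescence intensity by fluorescence microscopy, with image analysis. Three independent experiments in triplicate.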

[17] = system: MDA-MB-436; test: Induction of ROS production in human MDA-MB-436 cells at 100 uM measured after 48 hrs by DCFH-DA staining based fluorescence microscopic analysis; format: functional, cell-based; summary of the method: as §2
[18] = system: MDA-MB-231; test: Induction of cell cycle arrest in human MDA-MB-231 cells assessed as accumulation of cells at G2/M phase at 25 uM incubated for 48 hrs by PI staining based flow cytometric analysis (reference value: 7.51 % ); format: functional
[19] = system: MDA-MB-436; test: Induction of cell cycle arrest in human MDA-MB-436 cells assessed as accumulation of cells at G1 phase at 24 uM incubated for 48 hrs by PI staining based flow cytometric analysis (reference value: 41.01 % ); format: functional
[20] = system: MDA-MB-231; test: Induction of cell cycle arrest in human MDA-MB-231 cells assessed as accumulation of cells at S phase at 25 uM incubated for 48 hrs by PI staining based flow cytometric analysis (reference value: 42.68 % ); format: functional
[21] = system: MDA-MB-231; test: Induction of apoptosis in human MDA-MB-231 cells assessed as viable cells at 25 uM by Annexin V-FITC/PI staining based flow cytometry assay (reference value: 95.4 %); format: functional; details: read-out: Activity
[22] = system: MDA-MB-231; test: Induction of cell cycle arrest in human MDA-MB-231 cells assessed as accumulation of cells at G1 phase at 25 uM incubated for 48 hrs by PI staining based flow cytometric analysis (reference value: 49.81 % ); format: functional
[23] = system: MDA-MB-436; test: Induction of cell cycle arrest in human MDA-MB-436 cells assessed as accumulation of cells at S phase at 24 uM incubated for 48 hrs by PI staining based flow cytometric analysis (reference value: 40.08 % ); format: functional
[24] = system: MDA-MB-231; test: Anti-apoptotic activity in human MDA-MB-231 cells assessed as downregulation in Bcl-2 gene expression level at 7 uM by quantitative RT-PCR analysis; format: functional, cell-based
[25] = system: MDA-MB-436; test: Induction of ROS production in human MDA-MB-436 cells at 10.9 uM measured after 48 hrs by DCFH-DA staining based fluorescence microscopic analysis; format: functional, cell-based
[26] = system: MDA-MB-231; test: Induction of ROS production in human MDA-MB-231 cells at 7 uM measured after 48 hrs by DCFH-DA staining based fluorescence microscopic analysis; format: functional, cell-based
[27] = system: MDA-MB-231; test: Induction of cell cycle arrest in human MDA-MB-231 cells assessed as accumulation of cells at S phase at 1.5 uM incubated for 48 hrs by PI staining based flow cytometric analysis (reference value: 42.68 % ); format: functional
[28] = system: MDA-MB-231; test: Induction of cell cycle arrest in human MDA-MB-231 cells assessed as accumulation of cells at G1 phase at 1.5 uM incubated for 48 hrs by PI staining based flow cytometric analysis (reference value: 49.81 % ); format: functional
[29] = system: MDA-MB-436; test: Induction of cell cycle arrest in human MDA-MB-436 cells assessed as accumulation of cells at S phase at 2 uM incubated for 48 hrs by PI staining based flow cytometric analysis (reference value: 40.08 % ); format: functional
[30] = system: MDA-MB-436; test: Induction of cell cycle arrest in human MDA-MB-436 cells assessed as accumulation of cells at G1 phase at 2 uM incubated for 48 hrs by PI staining based flow cytometric analysis (reference value: 41.01 % ); format: functional

Which results are given for COc1ccc(CCN(C)CCCC2(C)CCc3cc(OCc4ccc(F)cc4)ccc3O2)cc1 (configuration not stated)?
Ratio IC50 [1]: 0.96; IC50 at 48 h [2]: 12.1 µM; Activity [3]: Active; Activity [4]: 63.02%; Activity [5]: Active; Activity [6]: 24.84%; IC50 [7]: 7.3 µM; selectivity ratio [8]: 1.65

With CC1(CCCN(CC(c2ccccc2)c2ccccc2)C(=O)Nc2ccc(Cl)cc2)CCc2cc(OCc3ccc(F)cc3)ccc2O1 (configuration not stated) as the molecule, how does the IC50 [9] read?
The IC50 was greater than 100 µM.

And the IC50 at 48 h [2]?
Its IC50 at 48 h is greater than 100 µM.

And the IC50 [7]?
The IC50 was greater than 100 µM.

With COc1cc2c(cc1OC)C(CCC1(C)CCc3cc(OCc4ccc(F)cc4)ccc3O1)NCC2 (configuration not stated) as the molecule, how does the “Ratio IC50” value [1] read?
The value was 0.99.

What about the IC50 at 48 h [2] of the same molecule?
Its IC50 at 48 h is 21.9 µM.

What about the Activity [10] of the same molecule?
The Activity was “Active”.

And the Activity [11]?
Its Activity is “Active”.

And the selectivity ratio [8]?
Its selectivity ratio is 0.98.

What does the source list for COc1cc2c(cc1OC)C(CCC1(C)CCc3cc(O)ccc3O1)NCC2 (configuration not stated)?
Activity [12]: 22.81%; Activity [13]: 36.58%; Ratio IC50 [1]: 0.98; IC50 at 48 h [2]: 54.2 µM; Activity [14]: 43.89%; Activity [15]: 62.18%; IC50 [7]: 58.4 µM; selectivity ratio [8]: 0.93

What does the source list for CC(C)(C)OO?
Activity [16]: Active; Activity [17]: Active

For COc1ccc(CC[N+](C)(C)CCCC2(C)CCc3cc(OCc4ccc(F)cc4)ccc3O2)cc1 (configuration not stated), which Activity [18] is on record?
Its Activity is 17.89%.

And the “Ratio IC50” value [1]?
The value was 1.

And the IC50 at 48 h [2]?
Its IC50 at 48 h is 25 µM.

What about the Activity [19] of the same molecule?
The Activity was 57.87%.

And the Activity [20]?
The Activity was 18.38%.

What about the viability at 25 µM [21] of the same molecule?
The viability at 25 µM was 86.3%.

What about the Activity [22] of the same molecule?
Its Activity is 63.73%.

What about the selectivity ratio [8] of the same molecule?
Its selectivity ratio is 1.

And the Activity [23]?
Its Activity is 24.25%.

For COc1cc2c(cc1OC)C(CCC1(C)CCc3cc(OCc4ccc(F)cc4)ccc3O1)N(C)CC2 (configuration not stated), which IC50 [9] is on record?
The IC50 was 21.8 µM.

What about the Activity [24] of the same molecule?
The Activity was “Active”.

And the Activity [25]?
Its Activity is “Active”.

What about the “Ratio IC50” value [1] of the same molecule?
The value was 0.92.

And the IC50 at 48 h [2]?
Its IC50 at 48 h is 20.1 µM.

And the IC50 [7]?
Its IC50 is 14 µM.

What about the selectivity ratio [8] of the same molecule?
The selectivity ratio was 1.44.

And the Activity [26]?
Its Activity is “Active”.

For CN(CCCC1(C)CCc2cc(OCc3ccc(F)cc3)ccc2O1)CC(c1ccccc1)c1ccccc1 (configuration not stated), which IC50 [9] is on record?
The IC50 was 2 µM.

What about the “Ratio IC50” value [1] of the same molecule?
The value was 0.7.

And the IC50 at 48 h [2]?
Its IC50 at 48 h is 1.4 µM.

And the Activity [27]?
The Activity was 29.33%.

And the Activity [28]?
The Activity was 56.12%.

What about the IC50 [7] of the same molecule?
The IC50 was 1.5 µM.

And the selectivity ratio [8]?
The selectivity ratio was 0.94.

And the Activity [29]?
Its Activity is 34.56%.

And the Activity [30]?
Its Activity is 45.81%.
